According to ChEMBL document CHEMBL1128459, “Characterization of potent and selective antagonists at postsynaptic 5-HT1A receptors in a series of N4-substituted arylpiperazines” (J Med Chem, 1995):

What was measured:
[1] = target: 5-hydroxytryptamine receptor 1B (Rattus norvegicus, UniProt P28564); experiment: Binding affinity at 5-hydroxytryptamine 1B receptor
Procedure, shortened: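 Rat frontal cortex membranes (1/40 wt/vol) were homogenized in 50 mM Tris pH 7.7 with pargyline, 4 mM CaCl2 and 0.1% ascorbic acid, then preincubated for 30 min at 37 °C. Labelled with 2.0 nM [3H]-5-HT, with 100 nM 8-OH-DPAT and 100 nM mesulergine masking 5-HT1A/5-HT2A sites; 5-CT defined nonspecific binding.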

Rattus norvegicus [2] = experiment: Compound after subcutaneous administration was evaluated for antagonist activity against hypothermia induced by 8-hydroxy -DPAT in rat; format: functional; settings: sc, read-out: ID50 (the source's name)
Procedure, shortened: (§1)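 Male Wistar rats (200-220 g) had rectal temperature taken, then received the test drug sc in distilled water (1.0 mL/kg). After 30 min they got 8-OH-DPAT 0.16 mg/kg sc, and temperature was remeasured 30 min later. Change from basal was scored.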

Rattus norvegicus [3] = experiment: Minimum effective agonist dose administered subcutaneously; format: functional; settings: sc, read-out: MED
Procedure, shortened: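 Male Wistar rats (200-220 g) were given the test drug alone sc in water (1.0 mL/kg), with vehicle reinjected at 30 min. Rectal temperature change from basal was measured 60 min after the first injection. MED for hypothermia was set against vehicle by ANOVA with Dunnett's test, P < 0.05.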

Rattus norvegicus [4] = experiment: Minimum effective antagonist dose administered subcutaneously; format: functional; settings: sc, read-out: MED; procedure, shortened: as §1
Rattus norvegicus [5] = organism: Rattus norvegicus; experiment: Maximum agonist effect (% effect) expressed relative to 8-hydroxy-DPAT (100%); format: functional
Procedure, shortened: (§2)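 In the rat rectal-temperature model (sc dosing, 8-OH-DPAT 0.16 mg/kg sc for antagonism), the maximal percentage of induced hypothermia (agonist) and of block of 8-OH-DPAT hypothermia (antagonist) was recorded. Each value is given with the dose at which it was reached.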

Rattus norvegicus [6] = organism: Rattus norvegicus; experiment: Maximum antagonist effect (% effect) expressed relative to 8-hydroxy-DPAT (100%); format: functional; procedure, shortened: as §2
[7] = Ratio of MED (agonist) to that of MED (antagonist) values.; format: functional
Procedure, shortened: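 The MED for inducing hypothermia alone was divided by the MED for blocking 8-OH-DPAT (0.16 mg/kg sc) hypothermia. Both MEDs came from sc dosing in male Wistar rats and were tested against vehicle by ANOVA with Dunnett's test, P < 0.05.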

[8] = target: Serotonin 1a (5-HT1a) receptor/Adrenergic receptor alpha-1 (Rattus norvegicus) (UniProt P15823+P23944+P43140+P19327); experiment: Ki ratio measured as the Ki values of alpha-1 adrenergic receptor to that of 5-hydroxytryptamine 1A receptor; format: protein assay
[9] = target: T1, Adrenergic receptor alpha-1 (Rattus norvegicus, UniProt P15823+P23944+P43140); experiment: In vitro binding affinity towards Alpha-1 adrenergic receptor in rat cortex was determined using [3H]prazosin as radioligand
T1 sequence (P15823 whole entry): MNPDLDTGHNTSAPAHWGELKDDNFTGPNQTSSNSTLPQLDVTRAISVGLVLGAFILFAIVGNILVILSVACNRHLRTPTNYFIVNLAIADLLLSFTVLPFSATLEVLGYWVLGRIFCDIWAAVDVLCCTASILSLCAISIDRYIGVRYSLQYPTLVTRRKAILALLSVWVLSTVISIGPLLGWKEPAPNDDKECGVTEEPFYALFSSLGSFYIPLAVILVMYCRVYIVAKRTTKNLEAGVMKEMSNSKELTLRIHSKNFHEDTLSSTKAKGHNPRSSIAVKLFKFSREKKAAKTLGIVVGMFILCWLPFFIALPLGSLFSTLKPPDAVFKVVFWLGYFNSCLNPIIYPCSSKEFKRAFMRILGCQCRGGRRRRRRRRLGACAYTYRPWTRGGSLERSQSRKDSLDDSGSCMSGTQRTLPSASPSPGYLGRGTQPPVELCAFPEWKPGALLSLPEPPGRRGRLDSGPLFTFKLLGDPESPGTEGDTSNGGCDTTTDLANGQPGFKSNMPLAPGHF
T1 sequence (P23944 whole entry): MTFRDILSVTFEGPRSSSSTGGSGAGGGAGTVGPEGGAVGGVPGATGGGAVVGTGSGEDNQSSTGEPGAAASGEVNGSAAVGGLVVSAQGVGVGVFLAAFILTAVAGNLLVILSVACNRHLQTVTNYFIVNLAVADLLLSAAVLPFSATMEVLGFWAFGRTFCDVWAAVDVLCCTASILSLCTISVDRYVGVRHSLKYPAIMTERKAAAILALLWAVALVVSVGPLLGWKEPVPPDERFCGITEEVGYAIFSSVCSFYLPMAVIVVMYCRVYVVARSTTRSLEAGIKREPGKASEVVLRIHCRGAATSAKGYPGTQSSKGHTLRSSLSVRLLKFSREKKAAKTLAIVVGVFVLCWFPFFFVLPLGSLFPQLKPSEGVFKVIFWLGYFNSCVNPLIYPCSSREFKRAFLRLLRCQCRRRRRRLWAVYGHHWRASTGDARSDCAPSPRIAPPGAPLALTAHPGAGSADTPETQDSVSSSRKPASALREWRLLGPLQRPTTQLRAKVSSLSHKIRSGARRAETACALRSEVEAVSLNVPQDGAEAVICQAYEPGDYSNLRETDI
T1 sequence (P43140 whole entry): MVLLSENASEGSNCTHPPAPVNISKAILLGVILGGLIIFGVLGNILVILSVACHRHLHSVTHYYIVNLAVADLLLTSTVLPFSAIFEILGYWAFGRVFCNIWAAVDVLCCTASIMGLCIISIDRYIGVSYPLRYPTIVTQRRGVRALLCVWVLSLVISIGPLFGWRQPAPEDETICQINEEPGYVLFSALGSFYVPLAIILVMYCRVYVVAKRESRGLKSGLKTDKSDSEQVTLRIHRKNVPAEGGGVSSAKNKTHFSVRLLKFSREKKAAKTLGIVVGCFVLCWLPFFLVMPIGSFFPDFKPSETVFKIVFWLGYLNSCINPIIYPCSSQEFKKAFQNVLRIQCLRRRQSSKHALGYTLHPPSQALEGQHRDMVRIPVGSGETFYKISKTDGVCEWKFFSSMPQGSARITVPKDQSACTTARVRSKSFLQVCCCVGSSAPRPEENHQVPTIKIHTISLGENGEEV
Procedure, shortened: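 Rat frontal cortex membranes (1/80 wt/vol), no preincubation, in 50 mM Tris pH 7.6 with 4 mM CaCl2 and 0.1% ascorbic acid. Ligand 0.2 nM [3H]prazosin, with phentolamine for nonspecific binding. Incubation 60 min at 25 °C, then filtration. IC50 obtained by regression and converted to pKi with radioligand Kd from saturation experiments.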

D(2) dopamine receptor [10] = target: T2, D(2) dopamine receptor (Rattus norvegicus, UniProt P61169); experiment: In vitro binding affinity towards Dopamine receptor D2 in rat striatum was determined using [3H]-spiperone as radioligand; format: tissue-based
Procedure, shortened: (§3)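 Rat striatal membranes (1/300 wt/vol), no preincubation, in 50 mM Tris pH 7.4 with CaCl2, ascorbic acid, 5 mM KCl, 1 mM MgCl2 and 120 mM NaCl. Ligand 0.2 nM [3H]spiperone, with 100 nM ketanserin masking 5-HT2A sites; raclopride defined nonspecific binding. Incubation 30 min at 37 °C, then filtration. pKi derived from regression-based IC50.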

[11] = target: D(2) dopamine receptor (Rattus norvegicus) (UniProt P61169)
[12] = target: T3, 5-hydroxytryptamine receptor 1A (Rattus norvegicus, UniProt P19327); experiment: Binding affinity at 5-hydroxytryptamine 1A receptor
T3 sequence (P19327 whole entry): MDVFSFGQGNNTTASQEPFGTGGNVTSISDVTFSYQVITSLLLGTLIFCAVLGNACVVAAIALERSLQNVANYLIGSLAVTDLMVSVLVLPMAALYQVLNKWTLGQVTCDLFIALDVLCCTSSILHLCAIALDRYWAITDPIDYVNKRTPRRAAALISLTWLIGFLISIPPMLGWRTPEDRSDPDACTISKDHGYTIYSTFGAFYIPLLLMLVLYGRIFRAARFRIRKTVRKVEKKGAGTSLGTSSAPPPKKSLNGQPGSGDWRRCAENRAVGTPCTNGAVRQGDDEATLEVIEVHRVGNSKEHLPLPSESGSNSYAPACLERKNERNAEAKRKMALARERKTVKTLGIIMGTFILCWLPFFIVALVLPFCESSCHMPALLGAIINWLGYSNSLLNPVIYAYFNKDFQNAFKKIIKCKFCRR
Procedure, shortened: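 Rat hippocampal membranes (1/100 wt/vol) in 50 mM Tris pH 7.7 with 4 mM CaCl2, 0.1% ascorbic acid and pargyline. Membranes were spun at 25000g, preincubated 30 min at 37 °C and respun, then incubated with 0.4 nM [3H]-8-OH-DPAT for 30 min at 25 °C. 5-HT defined nonspecific binding, and samples were filtered on PEI-soaked GF/B. IC50 came from regression; pKi = −log[IC50/(1+[L]/Kd)].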

[13] = target: D(2) dopamine receptor (Rattus norvegicus) (UniProt P61169); experiment: Inhibitory activity against methyl-phenidate-induced gnawing at dopamine receptor D2 in rat
Procedure, shortened: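 Male Wistar rats (200-220 g) received the test drug sc in water (1.0 mL/kg), then methylphenidate 40.0 mg/kg ip 30 min later. Observation began 30 min after that. Gnawing bouts were counted in 10 s per minute (maximum 10) by a blinded observer.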

D(2) dopamine receptor [14] = target: T2, D(2) dopamine receptor; experiment: In vitro binding affinity towards dopamine D2 receptor in rat striatum was determined using [3H]-spiperone as radioligand; format: tissue-based; procedure, shortened: as §3
D(2) dopamine receptor [15] = target: T2, D(2) dopamine receptor; experiment: In vitro binding affinity towards Dopamine receptor D2 in rat striatum was determined using [3H]spiperone as radioligand; format: tissue-based; procedure, shortened: as §3
[16] = target: 5-hydroxytryptamine receptor 1A (Rattus norvegicus) (UniProt P19327); experiment: Ki ratio measured as the Ki values of dopamine receptor to that of 5-hydroxytryptamine 1A receptor

Sequence of 5-hydroxytryptamine receptor 1B (P28564 whole entry): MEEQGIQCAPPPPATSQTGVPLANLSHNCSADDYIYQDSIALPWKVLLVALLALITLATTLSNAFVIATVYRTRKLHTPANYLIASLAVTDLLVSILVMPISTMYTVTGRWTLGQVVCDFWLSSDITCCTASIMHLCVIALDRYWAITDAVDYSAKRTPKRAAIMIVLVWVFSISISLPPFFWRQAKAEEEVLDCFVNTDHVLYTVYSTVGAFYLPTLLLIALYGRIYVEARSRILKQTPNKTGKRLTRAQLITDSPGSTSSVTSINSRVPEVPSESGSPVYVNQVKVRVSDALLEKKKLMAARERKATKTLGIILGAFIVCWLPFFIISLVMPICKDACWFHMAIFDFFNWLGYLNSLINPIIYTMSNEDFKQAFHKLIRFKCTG
T2 sequence (P61169 whole entry): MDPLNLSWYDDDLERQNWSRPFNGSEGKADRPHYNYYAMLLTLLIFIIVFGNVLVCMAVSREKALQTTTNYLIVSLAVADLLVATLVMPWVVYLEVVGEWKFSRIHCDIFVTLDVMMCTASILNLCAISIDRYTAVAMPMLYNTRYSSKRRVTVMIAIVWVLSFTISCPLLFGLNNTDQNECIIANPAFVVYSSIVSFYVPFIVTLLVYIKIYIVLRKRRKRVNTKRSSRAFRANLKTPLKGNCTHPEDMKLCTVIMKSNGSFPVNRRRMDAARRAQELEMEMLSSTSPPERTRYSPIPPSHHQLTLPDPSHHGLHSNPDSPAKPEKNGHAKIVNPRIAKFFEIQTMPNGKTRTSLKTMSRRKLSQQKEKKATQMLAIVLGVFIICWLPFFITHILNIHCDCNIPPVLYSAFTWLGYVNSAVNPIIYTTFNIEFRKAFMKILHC
Sequence of D(2) dopamine receptor (Rattus norvegicus) (P61169 whole entry): as above

Row | SMILES | Ki [1] [nM] | ED50 (Rattus norvegicus [2]) [mg/kg] | minimal effective dose (Rattus norvegicus [3]) [mg/kg] | minimal effective dose (Rattus norvegicus [4]) [mg/kg] | Max effect (Rattus norvegicus [5]) [%] | Max effect (Rattus norvegicus [6]) [%] | Ratio [7] | Ki ratio [8] | Log Ki [9] | Ki (D(2) dopamine receptor [10]) [nM] | ID50 [11] [mg/kg] | Ki [12] [nM] | ID50 [13] [mg/kg] | Ki (D(2) dopamine receptor [14]) [nM] | Ki (D(2) dopamine receptor [15]) [nM] | Ki ratio [16]
1 | COc1ccccc1N1CCN(C[C@@H](C(=O)NC(C)(C)C)c2ccccc2)CC1 | > 10000 | 2.45 | 40 | 2.5 | 50 | 73 | 16 | 35.6 | -5.94 | 389 | > 40 | – | – | – | – | –
2 | c1ccc2c(c1)CCC2CCN1CCN(c2cccc3c2OCCO3)CC1 (stereo not given) | – | 1.29 | > 40 | 0.63 | 19 | 94 | > 63.5 | – | – | – | – | 1.58 | > 40 | – | – | –
3 | c1ccc2c(c1)CC2CCCN1CCN(c2cccc3ccoc23)CC1 (stereo not given) | 1410 | 2.5 | 10 | 2.5 | 46 | 47 | 4 | – | – | – | – | 2.82 | 40 | – | – | –
4 | COc1cc2c(cc1OC)C(CCN1CCN(c3cccc4c3OCCO4)CC1)CC2 (stereo not given) | 676 | 0.86 | > 40 | 2.5 | 12 | 84 | > 16 | 9.8 | -7.81 | – | 40 | 1.58 | – | 132 | – | –
5 | COc1ccccc1N1CCN(CCCCN2C(=O)c3ccccc3C2=O)CC1 [NAN-190] | – | 97 | 5 | 0.63 | 100 | 56 | – | – | – | – | 10 | – | – | – | 31.6 | –
6 | c1ccc2c(c1)CC2CCN1CCN(c2cccc3ccoc23)CC1 (stereo not given) | 1510 | 1.12 | > 40 | 1.25 | 21 | 91 | > 32 | – | – | – | – | 1.41 | > 40 | – | – | –
7 | c1ccc2c(c1)CC(N1CCN(c3cccc4c3OCCCO4)CC1)C2 | 1410 | 5.18 | 10 | 5 | 72 | 51 | 2 | 55 | -6.68 | – | > 40 | – | – | – | 195 | –
8 | c1ccc2c(c1)CC2CCN1CCN(c2cccc3c2OCCO3)CC1 (stereo not given) | – | 0.65 | 40 | 1.25 | 32 | 76 | 32 | 35.4 | -7.66 | 49 | > 40 | 0.589 | – | – | – | –
9 | c1ccc2c(c1)CCC2CN1CCN(c2cccc3c2OCCO3)CC1 (stereo not given) | 200 | 1.32 | 10 | 0.63 | 43 | 63 | 15.8 | 18.6 | -7.75 | 41.7 | > 40 | 1.74 | – | – | – | 43.6
10 | c1ccc2c(c1)CC2CCCCN1CCN(c2cccc3c2OCCO3)CC1 (stereo not given) | 631 | 1.43 | > 10 | 5 | 0 | 88 | > 2 | 17.8 | -7.56 | – | > 40 | 1.29 | – | – | 19.5 | 12.5
11 | c1ccc2c(c1)CC(N1CCN(c3cccc4c3OCCO4)CC1)C2 | 1780 | 1.4 | 20 | 0.63 | 46 | 95 | 31.7 | 81 | -6.84 | 347 | > 40 | – | – | – | – | –
